Experimental data published in ChEMBL document CHEMBL5649170, “Sustained microglial depletion with CSF1R inhibitor impairs parenchymal plaque development in an Alzheimer's disease model” (Nat Commun, 2019).
Calls of active or inactive are those of the source. The rule behind the calls is not given here.

What was measured:
Mus musculus [1] = assay: Antialzheimer activity in 5XFAD mouse assessed as microglial numbers by measuring number of Iba positive cells per FOV in somatosensory cortex at 75 ppm administered as rodent chow starting from 1.5 months and measured after 5 months by immunolabeling based confocal microscopic analysis (reference value: 281 to 613); assay type: functional; conditions: route po, time 3.5 months, 2555 h
Procedure, shortened: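 5xFAD mice fed PLX3397 at 75 ppm in AIN-76A chow from 1.5 to 5 months of age; retrosplenial and somatosensory cortex sections stained with Thio-S and immunolabeled for IBA1; confocal imaging, IBA1+ cells and plaques quantified per region; two-tailed independent t-test, n = 4–5 per group, mean ± SEM.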

[2] = target: RAC-beta serine/threonine-protein kinase (Homo sapiens, UniProt P31751); assay: Inhibition of AKT2 (unknown origin)
[3] = target: Tyrosine-protein kinase Blk (Homo sapiens, UniProt P51451); assay: Inhibition of BLK (unknown origin)
[4] = target: Cyclin-dependent kinase 5/CDK5 activator 1 (Homo sapiens, UniProt Q00535); assay: Inhibition of CDK5_p35 (unknown origin); assay type: protein-complex assay
[5] = target: Inhibitor of nuclear factor kappa-B kinase subunit alpha (Homo sapiens, UniProt O15111); assay: Inhibition of CHUK (unknown origin)
Ephrin type-B receptor 2 = Ephrin type-B receptor 2 (Homo sapiens, UniProt P29323); assay: Inhibition of EPHB2 (unknown origin)
[6] = target: G protein-coupled receptor kinase 4 (Homo sapiens, UniProt P32298); assay: Inhibition of GRK4 (unknown origin)
Insulin receptor = Insulin receptor (Homo sapiens, UniProt P06213); assay: Inhibition of INSR (unknown origin)
[7] = target: Ribosomal protein S6 kinase alpha-1 (Homo sapiens, UniProt Q15418); assay: Inhibition of RPS6KA1 (unknown origin)
[8] = target: Serine/threonine-protein kinase Sgk2 (Homo sapiens, UniProt Q9HBY8); assay: Inhibition of SGK2 (unknown origin)
[9] = target: Tyrosine-protein kinase Yes (Homo sapiens, UniProt P07947); assay: Inhibition of YES1 (unknown origin)
[10] = AUC (0 to infinity) in mouse at 45 mg/kg, po administered as single dose via gavage; assay type: ADME, organism-based; conditions: in vivo
Mus musculus [11] = assay: Antialzheimer activity in 5XFAD mouse assessed as number of Iba positive cells per FOV in retro spinal cortex at 1200 ppm administered as rodent chow starting from 1.5 months and measured after 7 months (reference value: 473 to 792); assay type: functional; conditions: route po, time 5.5 months, 4015 h
Mus musculus [12] = assay: Antialzheimer activity in 5XFAD mouse assessed as percent change in claudin-5 intensity of Thio-S negative retro spinal cortex at 1200 ppm administered as rodent chow starting from 1.5 months and measured after 4 months by immunolabeling analysis relative to control; assay type: functional; conditions: route po, time 2.5 months, 1825 h
Mus musculus [13] = assay: Antialzheimer activity in 5XFAD mouse assessed as number of plaques in subiculum at 1200 ppm administered as rodent chow starting from 1.5 months and measured after 7 months by immunolabeling based confocal microscopic analysis (reference value: 139 to 212); assay type: functional; conditions: route po, time 5.5 months, 4015 h
[14] = Effect on C1qa gene expression in wild type mouse hippocampus at 1200 ppm administered as rodent chow starting from 1.5 months and measured after 7 months by RNA-Seq analysis (reference value: 17.148 to 23.051 RPKM); assay type: functional; conditions: route po, time 5.5 months, 4015 h
Procedure, shortened: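 WT and 5xFAD mice were treated with 1200 ppm PLX5622 chow or control chow from 1.5 to 7 months of age. Brains were microdissected into cortex, hippocampus and thalamus, and RNA was extracted from tissue powder. Whole-transcriptome RNA-Seq libraries were sequenced, with n = 4 per group per region (48 samples).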

[15] = Effect on Itgax gene expression in 5XFAD mouse hippocampus at 1200 ppm administered as rodent chow starting from 1.5 months and measured after 7 months by RNA-Seq analysis (reference value: 2.202 to 4.490 RPKM); assay type: functional; conditions: route po, time 5.5 months, 4015 h
[16] = Effect on Scn1b gene expression in wildtype mouse hippocampus assessed as percent change in Reads Per kilo base per Million mapped reads at 1200 ppm administered as rodent chow starting from 1.5 months and measured after 7 months by RNA-Seq analysis (reference value: 86.853 to […]); assay type: functional; conditions: route po, time 5.5 months, 4015 h
[17] = Prevention of Pcdhac1 gene downregulation in 5XFAD mouse hippocampus assessed as percent change in Reads Per kilo base per Million mapped reads at 1200 ppm administered as rodent chow starting from 1.5 months and measured after 7 months by RNA-Seq analysis (reference value: 43.082 to 72.354 %); assay type: functional; conditions: route po, time 5.5 months, 4015 h
Mus musculus [18] = assay: Prevention of Tmem119 gene upregulation in 5XFAD mouse hippocampus at 1200 ppm administered as rodent chow starting from 1.5 months and measured after 7 months by Nanostring analysis; assay type: functional, tissue-based; conditions: route po, time 5.5 months
[19] = target: T1, Macrophage colony-stimulating factor 1 receptor (Mus musculus) (UniProt P09581); assay: In vivo inhibition of CSF1R in wildtype mouse assessed as number of Iba1 positive cells per FOV in […] cortex at 1200 ppm administered as rodent chow starting from 1.5 months to 4 months followed by compound removal and measured after 1 months by immunolabelling based confocal microscopic analysis (reference value: 193 to 236); assay type: functional; conditions: route po, time 2.5 months
T1 sequence (whole entry): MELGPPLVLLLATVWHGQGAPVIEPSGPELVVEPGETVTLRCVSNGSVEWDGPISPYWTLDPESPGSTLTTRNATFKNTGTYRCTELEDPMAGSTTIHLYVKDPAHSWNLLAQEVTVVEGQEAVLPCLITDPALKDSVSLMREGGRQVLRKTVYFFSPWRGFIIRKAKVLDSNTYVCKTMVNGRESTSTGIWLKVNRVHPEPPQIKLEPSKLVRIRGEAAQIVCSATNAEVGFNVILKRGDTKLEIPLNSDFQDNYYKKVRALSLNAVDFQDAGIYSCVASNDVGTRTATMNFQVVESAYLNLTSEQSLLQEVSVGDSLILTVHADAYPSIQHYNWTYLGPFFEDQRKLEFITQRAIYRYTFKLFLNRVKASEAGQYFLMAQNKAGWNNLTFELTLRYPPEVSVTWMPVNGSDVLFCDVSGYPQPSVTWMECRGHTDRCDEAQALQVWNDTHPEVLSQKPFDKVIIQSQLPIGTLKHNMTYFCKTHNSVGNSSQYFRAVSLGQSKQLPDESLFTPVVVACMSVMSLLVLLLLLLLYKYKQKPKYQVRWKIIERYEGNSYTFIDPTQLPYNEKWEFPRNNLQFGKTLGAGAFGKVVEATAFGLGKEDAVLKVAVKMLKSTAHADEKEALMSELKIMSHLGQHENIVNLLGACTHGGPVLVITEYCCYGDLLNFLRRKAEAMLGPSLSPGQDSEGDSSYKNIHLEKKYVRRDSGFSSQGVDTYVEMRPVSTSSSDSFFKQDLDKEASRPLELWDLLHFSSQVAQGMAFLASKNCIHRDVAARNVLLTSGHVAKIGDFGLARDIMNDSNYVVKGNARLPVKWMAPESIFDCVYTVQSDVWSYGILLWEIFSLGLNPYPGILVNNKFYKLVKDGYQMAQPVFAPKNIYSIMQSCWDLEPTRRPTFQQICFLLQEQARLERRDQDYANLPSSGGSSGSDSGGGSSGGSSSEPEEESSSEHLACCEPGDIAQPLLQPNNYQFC

[20] = target: T1, Macrophage colony-stimulating factor 1 receptor (Mus musculus); assay: In vivo inhibition of CSF1R in wildtype mouse assessed as number of GFAP positive cells per FOV at 1200 ppm administered as rodent chow starting from 1.5 months to 4 months followed by compound removal and measured after 1 month by immunolabeling based confocal microscopic analysis (reference value: 1 to 7); assay type: functional; conditions: route po, time 2.5 months

Chain of Tyrosine-protein kinase Yes (P07947 whole entry): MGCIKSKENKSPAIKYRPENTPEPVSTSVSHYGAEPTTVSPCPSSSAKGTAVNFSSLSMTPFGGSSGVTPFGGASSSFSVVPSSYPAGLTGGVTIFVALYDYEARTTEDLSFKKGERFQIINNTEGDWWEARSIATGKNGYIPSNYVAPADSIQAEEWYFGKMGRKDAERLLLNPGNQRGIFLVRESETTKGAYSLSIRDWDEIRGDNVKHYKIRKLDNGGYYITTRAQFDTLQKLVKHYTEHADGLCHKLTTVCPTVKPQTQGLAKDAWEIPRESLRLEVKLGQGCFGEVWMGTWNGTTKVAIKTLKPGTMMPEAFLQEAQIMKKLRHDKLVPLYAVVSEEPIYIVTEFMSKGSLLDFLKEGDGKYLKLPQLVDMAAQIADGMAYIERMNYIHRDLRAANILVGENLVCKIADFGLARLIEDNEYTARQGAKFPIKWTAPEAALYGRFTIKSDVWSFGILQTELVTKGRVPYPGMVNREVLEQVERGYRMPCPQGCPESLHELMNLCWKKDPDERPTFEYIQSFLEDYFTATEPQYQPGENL
Chain of Ephrin type-B receptor 2 (P29323 whole entry): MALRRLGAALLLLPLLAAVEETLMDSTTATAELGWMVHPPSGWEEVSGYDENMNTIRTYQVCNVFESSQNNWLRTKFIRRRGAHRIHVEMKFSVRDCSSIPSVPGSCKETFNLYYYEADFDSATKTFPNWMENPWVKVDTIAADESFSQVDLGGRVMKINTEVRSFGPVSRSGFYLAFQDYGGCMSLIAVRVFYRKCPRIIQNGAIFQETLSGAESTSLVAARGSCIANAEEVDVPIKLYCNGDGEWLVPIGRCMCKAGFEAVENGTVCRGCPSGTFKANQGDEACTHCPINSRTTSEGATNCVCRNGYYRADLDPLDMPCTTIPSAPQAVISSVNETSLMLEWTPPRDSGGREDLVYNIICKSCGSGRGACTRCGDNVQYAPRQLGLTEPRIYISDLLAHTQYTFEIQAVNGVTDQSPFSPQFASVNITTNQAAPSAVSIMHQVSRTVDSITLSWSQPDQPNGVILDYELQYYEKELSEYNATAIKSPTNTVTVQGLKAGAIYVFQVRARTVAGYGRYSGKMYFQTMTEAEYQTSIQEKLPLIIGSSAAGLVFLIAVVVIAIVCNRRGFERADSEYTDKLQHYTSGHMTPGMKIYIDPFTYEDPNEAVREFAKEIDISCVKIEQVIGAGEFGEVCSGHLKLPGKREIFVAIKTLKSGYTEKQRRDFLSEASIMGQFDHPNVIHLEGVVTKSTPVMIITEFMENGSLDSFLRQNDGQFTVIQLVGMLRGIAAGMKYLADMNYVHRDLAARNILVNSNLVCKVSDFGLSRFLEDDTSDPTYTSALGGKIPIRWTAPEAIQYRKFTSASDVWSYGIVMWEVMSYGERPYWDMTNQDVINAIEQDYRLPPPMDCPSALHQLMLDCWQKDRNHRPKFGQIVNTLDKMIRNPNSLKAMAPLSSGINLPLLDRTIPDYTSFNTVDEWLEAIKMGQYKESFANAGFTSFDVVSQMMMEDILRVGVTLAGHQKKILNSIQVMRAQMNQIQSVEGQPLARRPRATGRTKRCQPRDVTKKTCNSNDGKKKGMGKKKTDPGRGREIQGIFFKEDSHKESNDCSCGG
Chain of RAC-beta serine/threonine-protein kinase (P31751 whole entry): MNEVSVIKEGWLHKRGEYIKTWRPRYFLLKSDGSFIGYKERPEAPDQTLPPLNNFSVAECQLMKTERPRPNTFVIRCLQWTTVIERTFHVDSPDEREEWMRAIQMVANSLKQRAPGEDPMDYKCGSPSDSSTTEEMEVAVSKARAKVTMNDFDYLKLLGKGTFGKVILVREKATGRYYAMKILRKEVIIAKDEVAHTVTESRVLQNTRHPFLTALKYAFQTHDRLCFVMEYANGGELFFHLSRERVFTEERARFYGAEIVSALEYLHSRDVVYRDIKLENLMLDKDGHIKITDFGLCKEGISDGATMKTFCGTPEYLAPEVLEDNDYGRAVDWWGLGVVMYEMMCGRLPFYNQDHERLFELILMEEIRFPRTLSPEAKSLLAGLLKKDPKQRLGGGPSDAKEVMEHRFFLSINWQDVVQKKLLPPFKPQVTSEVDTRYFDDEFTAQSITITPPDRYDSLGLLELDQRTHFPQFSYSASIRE
Chain of Serine/threonine-protein kinase Sgk2 (Q9HBY8 whole entry): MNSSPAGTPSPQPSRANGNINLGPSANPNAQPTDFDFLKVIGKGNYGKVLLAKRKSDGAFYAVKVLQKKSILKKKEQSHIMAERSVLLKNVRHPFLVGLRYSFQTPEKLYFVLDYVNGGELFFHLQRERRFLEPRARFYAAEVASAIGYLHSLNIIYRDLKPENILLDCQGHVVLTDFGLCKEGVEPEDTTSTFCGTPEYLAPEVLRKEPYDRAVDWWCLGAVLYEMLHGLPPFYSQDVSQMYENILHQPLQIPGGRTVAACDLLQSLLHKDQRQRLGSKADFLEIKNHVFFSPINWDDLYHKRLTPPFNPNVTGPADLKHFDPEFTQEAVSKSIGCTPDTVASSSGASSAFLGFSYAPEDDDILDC
Chain of Insulin receptor (P06213 28-758 limits assumed): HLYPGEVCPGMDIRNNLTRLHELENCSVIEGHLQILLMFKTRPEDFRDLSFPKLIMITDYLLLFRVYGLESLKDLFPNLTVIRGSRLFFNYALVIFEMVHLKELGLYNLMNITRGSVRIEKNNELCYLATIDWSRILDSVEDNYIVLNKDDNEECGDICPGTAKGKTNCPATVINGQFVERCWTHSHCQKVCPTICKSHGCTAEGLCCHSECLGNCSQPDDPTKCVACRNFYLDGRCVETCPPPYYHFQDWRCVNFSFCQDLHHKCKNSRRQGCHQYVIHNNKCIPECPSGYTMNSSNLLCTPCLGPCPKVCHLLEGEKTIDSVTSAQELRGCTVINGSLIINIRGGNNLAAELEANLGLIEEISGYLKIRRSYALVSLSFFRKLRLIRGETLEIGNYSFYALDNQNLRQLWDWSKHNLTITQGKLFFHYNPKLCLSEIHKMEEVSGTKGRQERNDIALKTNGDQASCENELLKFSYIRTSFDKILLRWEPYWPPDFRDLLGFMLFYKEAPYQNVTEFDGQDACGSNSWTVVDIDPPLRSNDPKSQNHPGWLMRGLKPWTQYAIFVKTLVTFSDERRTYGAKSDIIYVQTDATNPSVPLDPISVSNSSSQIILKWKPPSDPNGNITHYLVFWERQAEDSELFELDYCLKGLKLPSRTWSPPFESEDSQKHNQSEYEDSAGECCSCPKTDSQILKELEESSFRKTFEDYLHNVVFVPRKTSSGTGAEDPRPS
Chain of Insulin receptor (P06213 763-1382 limits assumed): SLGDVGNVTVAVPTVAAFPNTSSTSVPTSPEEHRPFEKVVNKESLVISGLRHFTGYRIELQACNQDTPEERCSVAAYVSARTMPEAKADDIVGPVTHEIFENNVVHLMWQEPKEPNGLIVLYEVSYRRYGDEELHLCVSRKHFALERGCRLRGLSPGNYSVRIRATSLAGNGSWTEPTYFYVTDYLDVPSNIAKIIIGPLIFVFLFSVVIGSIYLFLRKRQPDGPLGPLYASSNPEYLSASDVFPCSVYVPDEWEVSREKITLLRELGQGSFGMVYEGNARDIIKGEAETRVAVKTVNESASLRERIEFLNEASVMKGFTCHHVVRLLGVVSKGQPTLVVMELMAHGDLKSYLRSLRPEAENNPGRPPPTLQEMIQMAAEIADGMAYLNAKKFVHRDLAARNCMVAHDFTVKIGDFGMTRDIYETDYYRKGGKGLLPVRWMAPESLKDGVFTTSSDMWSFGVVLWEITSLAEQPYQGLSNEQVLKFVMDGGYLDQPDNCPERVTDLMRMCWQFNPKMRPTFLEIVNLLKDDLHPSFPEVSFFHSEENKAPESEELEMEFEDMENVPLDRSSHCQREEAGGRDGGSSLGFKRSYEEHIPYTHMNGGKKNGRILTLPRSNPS
Chain of Inhibitor of nuclear factor kappa-B kinase subunit alpha (O15111 whole entry): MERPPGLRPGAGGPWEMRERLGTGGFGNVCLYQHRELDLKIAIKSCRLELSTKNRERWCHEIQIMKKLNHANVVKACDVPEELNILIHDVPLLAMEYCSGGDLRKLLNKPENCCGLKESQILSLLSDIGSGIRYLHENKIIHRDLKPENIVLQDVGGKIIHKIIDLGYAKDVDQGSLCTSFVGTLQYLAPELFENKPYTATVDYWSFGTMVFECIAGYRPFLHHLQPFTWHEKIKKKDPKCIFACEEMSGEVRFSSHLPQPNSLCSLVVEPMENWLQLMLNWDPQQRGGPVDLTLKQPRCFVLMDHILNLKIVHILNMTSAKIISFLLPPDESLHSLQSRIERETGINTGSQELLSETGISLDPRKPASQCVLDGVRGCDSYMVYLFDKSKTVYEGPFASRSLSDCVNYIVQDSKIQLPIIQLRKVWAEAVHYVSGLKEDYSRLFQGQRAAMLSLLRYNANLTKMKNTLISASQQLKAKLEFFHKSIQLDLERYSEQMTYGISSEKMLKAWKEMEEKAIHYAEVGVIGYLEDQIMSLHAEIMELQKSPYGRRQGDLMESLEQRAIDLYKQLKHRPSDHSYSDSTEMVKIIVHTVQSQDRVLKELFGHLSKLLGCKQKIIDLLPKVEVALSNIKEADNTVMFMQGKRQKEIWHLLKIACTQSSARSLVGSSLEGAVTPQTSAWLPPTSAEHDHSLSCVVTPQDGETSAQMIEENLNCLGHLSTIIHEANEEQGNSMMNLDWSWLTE
Chain of Tyrosine-protein kinase Blk (P51451 whole entry): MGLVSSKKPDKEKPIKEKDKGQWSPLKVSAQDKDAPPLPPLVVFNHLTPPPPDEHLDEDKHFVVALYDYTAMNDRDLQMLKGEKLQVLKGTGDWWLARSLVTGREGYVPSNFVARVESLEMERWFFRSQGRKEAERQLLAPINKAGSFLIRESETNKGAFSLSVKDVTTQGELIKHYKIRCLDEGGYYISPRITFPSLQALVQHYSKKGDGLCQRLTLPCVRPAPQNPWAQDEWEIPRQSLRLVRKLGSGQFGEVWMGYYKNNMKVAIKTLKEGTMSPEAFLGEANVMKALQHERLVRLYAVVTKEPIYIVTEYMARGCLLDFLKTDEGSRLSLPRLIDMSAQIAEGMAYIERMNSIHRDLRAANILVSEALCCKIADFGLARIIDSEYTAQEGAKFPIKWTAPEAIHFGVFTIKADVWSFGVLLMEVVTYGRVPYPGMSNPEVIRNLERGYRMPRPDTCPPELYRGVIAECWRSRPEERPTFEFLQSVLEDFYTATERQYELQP

With `FC(F)(F)c1ccc(CNc2ccc(Cc3c[nH]c4ncc(Cl)cc34)cn2)cn1` [PEXIDARTINIB] as the compound, how does the Activity (Mus musculus [1]) read?
Its Activity is 345.

For `COc1ncc(F)cc1CNc1ccc(Cc2c[nH]c3ncc(C)cc23)c(F)n1` [PLX-5622], which IC50 [2] is on record?
The IC50 was > 1 µM.

And the IC50 [3]?
The IC50 was > 1 µM.

What about the IC50 [4] of the same compound?
The IC50 was > 1 µM.

What about the IC50 [5] of the same compound?
Its IC50 is > 1 µM.

And the IC50 (Ephrin type-B receptor 2)?
Its IC50 is > 1 µM.

What about the IC50 [6] of the same compound?
Its IC50 is > 1 µM.

What about the IC50 (Insulin receptor) of the same compound?
Its IC50 is > 1 µM.

What about the IC50 [7] of the same compound?
Its IC50 is > 1 µM.

And the IC50 [8]?
The IC50 was > 1 µM.

And the IC50 [9]?
The IC50 was > 1 µM.

And the AUC(0-inf) [10]?
Its AUC(0-inf) is 215 µg·h/mL.

And the Activity (Mus musculus [11])?
Its Activity is 2.

And the Activity (Mus musculus [12])?
The Activity was 70.238%.

What about the Activity (Mus musculus [13]) of the same compound?
The Activity was 97.

What about the Activity [14] of the same compound?
The Activity was 0.17 RPKM.

What about the Activity [15] of the same compound?
Its Activity is 0.155 RPKM.

What about the Activity [16] of the same compound?
The Activity was 83.818%.

And the Activity [17]?
The Activity was 76.485%.

What about the Activity (Mus musculus [18]) of the same compound?
The Activity was “Active”.

And the Activity [19]?
Its Activity is 51.

What about the Activity [20] of the same compound?
Its Activity is 3.
